In the library only some 4.3% were active in any assay of this set; here they are far more common.
MC4R barr agon: human MC4R agonism via beta-arrestin | P32245 | U2OS MC4R beta-arrestin complementation, luminescence; percent of melanotan II response, DMSO zero | activation, % at 8.9 µM | 360,000 tested, 0.98% active | AID 540308;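 active means activation above a per-plate cutoff, the mean activation of sample wells on that plate plus 3 SD, cut at about 8% in these data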
m5-HT2A agonist: activates the mouse 5-HT2A serotonin receptor; P35363; CHO-K1 mHTR2A beta-arrestin complementation, luminescence; percent of 30 µM serotonin response; activation, % at 7.6 µM; 360,000 tested, 0.66% active;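 active means activation above a run cutoff, the mean activation of all tested compounds plus 3 SD, cut at about 14% in these data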;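 further: 0% = plate median of compound wells and 100% = 30 µM serotonin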
MC4R antag cAMP: human MC4R antagonism in cAMP assay; P32245; MC4R-expressing cells, MTII-stimulated cAMP, LANCE TR-FRET; inhibition, % at 6.5 µM; 360,000 tested, 0.48% active; AID 540295;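 active means inhibition above its plate's cutoff, the mean of tested wells on that plate plus 3 SD, cut at about 29% in these data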;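 further: 0% = Melanotan II alone and 100% = Melanotan II plus saturating MCL0020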
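Test system: U2OS cells stably expressing human melanocortin 4 receptor (MC4R); also added: Melanotan II challenge; compound: 6.5 µM single dose; timing: 30-min compound preincubation, 1-h Melanotan II challenge, 1-h detection, room temperature; signal: Eu-cAMP/anti-cAMP TR-FRET, emission 671 nm; repeats: one well per compound, no replicates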
TAAR1 ag: agonists of human TAAR1; CHO RD-HGA16 TAAR1, Fluo-8 calcium fluorescence; vehicle wells 0%, saturating PEA agonist 100%; activation, % at 3 µM; 360,000 tested, 0.99% active;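 active means activation above the mean activation of all test compounds in the run plus 3 SD, cut at about 38% in these data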
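Test system: RD-HGA16 (CHO) cells co-expressing Gα16 and hTAAR1 | Doses: Single dose, 3 µM | Schedule: 17-24 h seeding, 75 min 37 °C dye, 30 min RT | Evaluation: % activation from peak over basal fluorescence ratio, DMSO-to-PEA scaled | Technique: Kinetic Fluo-8 calcium fluorescence | Benchmarks: Low control DMSO, high control PEA (EC100)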
Beta2AR agonist: agonists of human beta-2 adrenergic receptor inducing internalization | Am2.2-beta2AR cells, FAP receptor internalization, flow cytometry | response, % (concentration not given with the values) | 340,000 tested, 0.43% active;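 active means response above a set limit, near 3 SD of response in nonfluorescent compounds, cut at about 42% in these data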
Target sequence (P07550 whole entry, looked up): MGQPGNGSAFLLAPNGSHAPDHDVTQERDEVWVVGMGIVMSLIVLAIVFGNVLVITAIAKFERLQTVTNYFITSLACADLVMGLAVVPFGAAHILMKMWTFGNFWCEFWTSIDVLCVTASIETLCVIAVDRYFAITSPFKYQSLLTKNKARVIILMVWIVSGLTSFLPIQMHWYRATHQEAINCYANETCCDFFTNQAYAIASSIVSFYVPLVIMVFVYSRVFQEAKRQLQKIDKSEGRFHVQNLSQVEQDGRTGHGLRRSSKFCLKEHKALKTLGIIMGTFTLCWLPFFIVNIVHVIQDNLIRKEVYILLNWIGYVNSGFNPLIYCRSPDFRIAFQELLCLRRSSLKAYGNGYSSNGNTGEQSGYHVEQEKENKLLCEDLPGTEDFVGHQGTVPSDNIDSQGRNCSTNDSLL
TAAR1 antag: antagonists of human TAAR1; Q96RJ0; CHO RD-HGA16 TAAR1, Fluo-8 calcium fluorescence, antagonist; inhibition, % at 3 µM; 360,000 tested, 1.5% active;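 active means inhibition above a per-plate cutoff, the mean inhibition of test compounds on that plate plus 3 SD, cut at about 49% in these data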;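 further: 0% = DMSO plus EC80 beta-PEA response and 100% = DMSO alone without agonist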
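Assay system: CHO-derived RD-HGA16 cells stably expressing human TAAR1 plus Gα16. Timing: 140 s kinetic read after compound, 140 s after agonist. Technique: kinetic Fluo-8 calcium fluorescence measurement. Measure: % inhibition of agonist calcium response.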
Numbers without * were called inactive; / = no result shown.

SMILES	MC4R barr agon	m5-HT2A agonist	MC4R antag cAMP	TAAR1 ag	Beta2AR agonist	TAAR1 antag
O=C(NCc1cccs1)c1csc(COCCO)n1	-0.9	4.6	0.4	1.1	/	-11.0
Brc1ccc(N2O[C@H]3C=C[C@@H]2C3)nc1	/	/	/	1.7	/	-21.2
CCCNC(=O)c1ccccc1NC(=O)COc1cccc2c1OC(C)(C)C2	-3.0	-7.6	16.8	7.6	16.7	50.4*
Fc1ccc2cnc(-c3ccccc3)c(-c3cc(C(F)(F)F)cc(C(F)(F)F)c3)c2c1	-1.5	2.8	4.0	2.7	11.8	-21.2
COc1ccccc1NS(=O)(=O)c1cccc(NC(=O)Nc2cccc(Cl)c2)c1	5.2	-1.8	28.0	20.3	16.0	78.9*
COc1ccc(C(=O)Nc2ccccc2C(=O)NCc2ccco2)cc1OC	0.4	-1.9	3.6	17.1	1.8	53.5*
CC1CCCC(C)N1C(=O)COC(=O)CNC(=O)c1ccccc1 (configuration not stated)	-2.3	-1.4	9.0	1.7	3.3	-3.3
COc1c(Cl)cc(Cl)cc1C(=O)Nc1ccc(NC(=O)c2cccs2)cc1	9.7*	3.1	21.7	15.6	8.2	69.5*
O=C(NCc1ccccc1Cl)C1CCCN1C(=O)Nc1ccccc1 (configuration not stated)	3.5	6.1	17.0	0.4	4.2	16.5
CN(C)S(=O)(=O)c1cccc(N=c2scc(-c3ccc4c(c3)NC(=O)CO4)n2CC2CCCO2)c1 (configuration not stated)	-2.2	3.2	5.5	26.9	3.4	52.5*
O=C(O)c1cccc(Nc2nc(-c3ccc([N+](=O)[O-])cc3)nc3ccccc23)c1	-1.3	3.5	28.4	3.2	9.9	4.3
COc1ccc(CCNC(=O)c2ccc(CSc3ccc(Cl)cc3)o2)cc1OC	/	2.7	/	4.9	/	65.9*
C=CC[C@@H](CC(=O)N[C@H](CO)Cc1ccccc1)C(=O)N[C@H](COC(=O)[C@@H](CC=C)CC(=O)OC(C)(C)C)Cc1c[nH]c2ccccc12	1.7	2.3	3.0	22.0	40.3	64.9*
CCN(CC)S(=O)(=O)c1cccc(NC(=O)COC(=O)c2[nH]c(C)c(C(C)=O)c2C)c1	0.0	2.2	6.0	16.8	/	55.0*
CCN(CC)S(=O)(=O)c1cccc(NC(=O)c2ccc(SC)cc2OC)c1	-0.5	-5.7	2.0	5.1	14.0	51.6*
O=C(c1ccc(NS(=O)(=O)c2cccc(F)c2)cc1)N1CCCCC1	-3.5	6.0	4.2	4.1	3.2	4.4
Cc1ccc(NC(=O)c2ccccc2O)cc1	1.0	4.0	8.6	8.3	-3.0	7.5
COc1ccc(-c2csc3nc[nH]c(=O)c23)cc1	-2.1	0.2	-0.8	2.0	-6.8	2.6
CCN(CC(=O)Nc1c(F)cccc1F)C(=O)C1CC(=O)N(CCc2ccc(OC)c(OC)c2)C1 (configuration not stated)	-1.0	0.7	-6.1	1.8	0.5	-23.5
CCCCCOC(=O)C1=C(C)Nc2ncnn2C1c1cccs1 (configuration not stated)	2.1	-0.2	5.3	15.0	31.8	56.6*
CN(c1ccccc1)S(=O)(=O)c1ccc(C(=O)NCc2ccccc2F)cc1	-1.2	-1.7	-3.6	7.7	1.5	-1.7
O=C(COC(=O)c1c(F)cccc1F)Nc1cccc(S(=O)(=O)N2CCCCC2)c1	0.1	1.0	15.2	14.3	/	49.8*
O=C(Nc1ccc(Cl)cc1)C1C2CCC3C(CCC21)C3(Cl)Cl (configuration not stated)	7.6	-2.2	4.4	3.7	8.4	56.4*
O=C(C#Cc1ccccc1)c1cccc([N+](=O)[O-])c1	-2.9	-0.3	1.6	1.5	66.9*	28.0
Cc1cc(N2CCNC[C@H]2C)ccc1N1C[C@@H](C)O[C@@H](C)C1	/	/	/	1.6	/	9.3
SMILES	MC4R barr agon	m5-HT2A agonist	MC4R antag cAMP	TAAR1 ag	Beta2AR agonist	TAAR1 antag
COc1cc(CN2CCC(C(=O)NC(c3ccccc3)c3ccsc3)CC2)cc(OC)c1 (configuration not stated)	0.9	-3.8	5.1	44.0*	/	1.9
CC1CCc2nc(NC(=O)c3ccc(N4C(=O)CCC4=O)cc3)sc2C1 (configuration not stated)	-3.1	-8.0	6.8	7.4	1.1	-14.0
CCCN(CC(=O)Nc1cc(Cl)ccc1Cl)C(=O)c1ccc2n[nH]nc2c1	-1.2	4.4	3.4	3.2	-1.2	-3.6
COC(=O)C1=C(C)NC2=C(C(=O)CCC2)C1c1ccc(-c2ccsc2C(=O)OC)o1 (configuration not stated)	0.8	-0.5	-5.0	44.7*	16.2	27.6
C=CCOc1ccc(/C=C/C(=O)OCC(=O)NCc2ccco2)cc1	-1.8	5.5	-17.4	3.9	-14.5	-9.6
O=C(/C=C(\Nc1cccc(OC(F)F)c1)c1ccccc1)c1ccccc1	/	/	/	0.1	/	31.5
CC(C)c1cc(C(=O)N2CCCC(C(=O)c3ccc4ccccc4c3)C2)on1 (configuration not stated)	-0.8	-5.0	19.2	-1.2	-4.7	-6.2
COC(=O)C1=C(C)N(Cc2ccccc2)C(=NCc2cccc(C(F)(F)F)c2)N[C@H]1c1cccc(C(F)(F)F)c1	20.6*	1.9	8.2	/	32.1	/
COc1ccc(C(C)=O)cc1COC(=O)c1c(C)noc1C	-0.1	8.7	-3.3	2.0	-15.9	6.5
Cc1cccc(C)c1OCCCCn1cnc2ccccc2c1=O	-0.7	-4.8	-2.8	8.5	-8.6	6.6
Cc1cc(C(=O)COC(=O)c2ccc(O)cc2O)c(C)n1-c1ccccc1	2.5	-4.5	4.5	0.8	0.6	35.0
c1ccc(CNc2c(-c3cccc(SC4CCCCC4)c3)nc3ccccn23)cc1	0.9	-5.7	15.8	2.5	15.6	54.6*
Cc1[nH]nc2c1C1(CCN(Cc3ccccc3)CC1)C(C#N)=C(N)O2	-3.0	9.1	4.5	1.9	-4.2	-4.2
COc1ccc(C2=Nn3c(nnc3-c3ccccc3F)SC2)cc1OC1CCCC1	2.8	-0.7	-48.4	3.2	23.9	65.9*
Cc1cn2c(=O)c(C(=O)N3CCN(c4ccccc4F)CC3)cnc2s1	-2.2	10.5	8.8	0.9	-1.4	-8.1
COc1cc(CN2C[C@@H](CO)O[C@@H](n3cnc4c(Nc5ccccc5)ncnc43)C2)cc(OC)c1OC	0.5	-2.8	11.3	15.2	/	60.5*
O=C(c1ccco1)N1CCN(Cc2ccc(F)cc2Cl)CC1	-1.7	9.4	1.2	2.8	-3.6	3.5
COc1ccc(NS(=O)(=O)N2CCCCC2)cc1	0.2	-1.5	10.1	1.3	-10.9	1.1
CN(C)S(=O)(=O)c1ccc(Cl)c(C(=O)NNC(=O)c2ccc3c(c2)OCO3)c1	-1.1	4.0	13.7	14.8	-8.4	1.2
COc1ccc(C(=O)NC(=S)Nc2ccc([N+](=O)[O-])cc2C)cc1OC	8.9*	2.7	-0.8	6.4	-10.1	-8.3

Screening data from PubChem.
